Test results as given in ChEMBL document CHEMBL1955834, “Disparate SAR data of griseofulvin analogues for the dermatophytes Trichophyton mentagrophytes, T. rubrum, and MDA-MB-231 cancer cells” (J Med Chem, 2012).
Activity calls are given as the source filed them. The rule behind the calls is not given here.

Columns and labels:
MDA-MB-231 [1] = test: Cytotoxicity against human MDA-MB-231 cells assessed as cell viability after 48 hrs by MTT assay; type: functional, cell-based; conditions: MDA-MB-231, 48 h
How it was run: (§1)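 MDA-MB-231 cells were grown in L-15 with 10% FCS at 37 °C and seeded at (2-3) × 10^4 per well. Exposure was 24 and/or 48 h, then MTT for at least 4 h, with absorbance read at 570/630 nm. Each condition had at least 3 replicates, reported as mean ± SD of a representative experiment repeated at least three times.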

Trichophyton rubrum [2] = test: Antifungal activity against Trichophyton rubrum IBT 29284 at 50 uM after 7 days by micro broth dilution method; type: functional; conditions: for inhibition at 50 µM: IBT 29284, 168 h
How it was run: (§2)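 T. rubrum IBT29284 was tested by broth microdilution using a 4-fold dilution series of 10 concentrations from 50 μM down to 0.2 μM, with 1% DMSO. The inoculum followed CLSI M38-A2, set to OD530 0.90–1.5 and diluted 50-fold in RPMI/MOPS at pH 7.00. Incubation was 7 days at 37 °C, read by OD. IC50 came from a variable-slope sigmoidal fit.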

[3] = system: Trichophyton mentagrophytes; test: Antifungal activity against Trichophyton mentagrophytes IBT 2724 after 7 days by micro broth dilution method; type: functional, organism-based; conditions: IBT 2724, 168 h
How it was run: (§3)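 T. mentagrophytes IBT2724 was tested by broth microdilution using an 8-fold dilution series of 10 concentrations from 50 μM down to 0.4 μM, with 1% DMSO. The inoculum was prepared per CLSI M38-A2, adjusted to OD530 0.90–1.5 and diluted 50-fold in RPMI/MOPS at pH 7.00. Plates ran 7 days at 37 °C with an OD read-out. IC50 came from a variable-slope sigmoidal fit.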

[4] = system: Trichophyton mentagrophytes; test: Antifungal activity against Trichophyton mentagrophytes IBT 2724 at 50 uM after 7 days by micro broth dilution method; type: functional; conditions: for inhibition at 50 µM: IBT 2724, 168 h; how it was run: as §3
MDA-MB-231 [5] = test: Cytotoxicity against human MDA-MB-231 cells assessed as cell viability at 50 uM after 48 hrs by MTT assay; type: functional; conditions: for inhibition at 50 µM: MDA-MB-231, 48 h; how it was run: as §1
SCC114 = test: Cytotoxicity against human SCC114 cells by phenotype-based spindle multipolarity assay; type: functional, cell-based
Trichophyton rubrum [6] = test: Antifungal activity against Trichophyton rubrum IBT 29284 after 7 days by micro broth dilution method; type: functional, organism-based; conditions: IBT 29284, 168 h; how it was run: as §2
[7] = Drug degradation in phosphate buffered saline at pH 7.4 assessed as compound hydrolysis after 48 hrs; type: physicochemical; conditions: read-out: Drug degradation
How it was run: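 Oximes were held in PBS at pH 7.4 for 48 h, and hydrolysis to the parent ketones was monitored.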

IC50 [3] [nM]	IC50 (Trichophyton rubrum [6]) [nM]	SMILES	IC50 (MDA-MB-231 [1]) [nM]	inhibition (Trichophyton rubrum [2])	other results
700		COc1ccccc1COC1=CC(=O)C[C@@H](C)[C@]12Oc1c(Cl)c(OC)cc(OC)c1C2=O	11000		inhibition at 50 µM (Trichophyton rubrum [2]): < 50%
		COC1=CC(=O)C[C@@H](C)[C@]12Oc1c(Cl)c(OC)c([N+](=O)[O-])c(OC)c1C2=O		inactive	inhibition [4]: inactive; inhibition (MDA-MB-231 [5]): inactive
350		COc1cc(OC)c2c(c1Cl)O[C@]1(C2=O)C(OCc2cccnc2)=CC(=O)C[C@H]1C	10000		inhibition at 50 µM (Trichophyton rubrum [2]): < 50%
		CCCOC1=CC(=O)[C@@]2(Oc3c(Cl)c(OC)cc(OC)c3C2=O)[C@H](C)C1	43000	inactive	inhibition (SCC114): inactive; inhibition at 50 µM [4]: < 50%
240	2500	COc1cc(OC)c2c(c1Cl)O[C@]1(C2=O)C(OC2CCCC2)=CC(=O)C[C@H]1C	3200		
		COc1ccc(COC2=CC(=O)C[C@@H](C)[C@]23Oc2c(Cl)c(OC)cc(OC)c2C3=O)cc1		inactive	inhibition [4]: inactive; inhibition at 50 µM (MDA-MB-231 [5]): < 50%
		COc1cc(OC)c2c(c1Cl)O[C@]1(C2=O)C(OCC23CC4CC(CC(C4)C2)C3)=CC(=O)C[C@H]1C	4700	inactive	inhibition [4]: inactive
140	960	COc1cccc(COC2=CC(=O)C[C@@H](C)[C@]23Oc2c(Cl)c(OC)cc(OC)c2C3=O)c1	8100		
260	1100	COc1cc(OC)c2c(c1Cl)O[C@]1(C2=O)C(OCc2ccccc2)=CC(=O)C[C@H]1C	2100		
41	830	COc1cc(OC)c2c(c1Cl)O[C@]1(C2=O)C(OCc2ccc(F)cc2)=CC(=O)C[C@H]1C	6500		
150	1500	COc1cc(OC)c2c(c1Cl)O[C@]1(C2=O)C(OCc2ccc(C(F)(F)F)cc2)=CC(=O)C[C@H]1C	7000		
250	690	CCOC1=CC(=O)C[C@@H](C)[C@]12Oc1c(Cl)c(OC)cc(OC)c1C2=O	13000		
1100		COc1cc(OC)c2c(c1Cl)O[C@]1(C2=O)C(OCc2ccccc2)=C(I)C(=O)C[C@H]1C		inactive	inhibition at 50 µM (MDA-MB-231 [5]): < 50%
		COc1cc(OC)c2c(c1Cl)O[C@]1(C2=O)C(OCc2ccncc2)=CC(=O)C[C@H]1C	19000		inhibition at 50 µM (Trichophyton rubrum [2]): < 50%; inhibition at 50 µM [4]: < 50%
		COc1cc(OC)c2c(c1Cl)O[C@@]1(C(=O)C=C(Cl)C[C@H]1C)C2=O	1000	inactive	inhibition [4]: inactive
		COc1cc(OC)c2c(c1Cl)O[C@@]1(C(=O)C=C(OCc3ccccc3)C[C@H]1C)C2=O		inactive	inhibition (SCC114): inactive; inhibition at 50 µM [4]: < 50%; inhibition at 50 µM (MDA-MB-231 [5]): < 50%
1700		COc1cc(OC)c2c(c1Cl)O[C@]1(C2=O)C(OCc2ccc(CO)cc2)=CC(=O)C[C@H]1C	2800		inhibition at 50 µM (Trichophyton rubrum [2]): < 50%
250	2600	COc1cc(OC)c2c(c1Cl)O[C@]1(C2=O)C(OCc2cccc3ccccc23)=CC(=O)C[C@H]1C	13000		
		COc1cc(OC)c2c(c1Cl)O[C@@]1(C(=O)C=C(OCC3CC3)C[C@H]1C)C2=O	52000	inactive	inhibition (SCC114): inactive; inhibition at 50 µM [4]: < 50%
		COc1cc(OC)c2c(c1Cl)O[C@@]1(C(=O)C=C(OC(C)C)C[C@H]1C)C2=O	48000	inactive	inhibition (SCC114): inactive; inhibition at 50 µM [4]: < 50%
1600	6100	COc1cc(OC)c2c(c1Cl)O[C@]1(C2=O)C(Oc2ccccc2)=CC(=O)C[C@H]1C	7200		
		CCOC1=CC(=O)[C@@]2(Oc3c(Cl)c(OC)cc(OC)c3C2=O)[C@H](C)C1		inactive	inhibition (SCC114): inactive; inhibition at 50 µM [4]: < 50%; inhibition at 50 µM (MDA-MB-231 [5]): < 50%
280		COc1cc(OC)c2c(c1Cl)O[C@]1(C2=O)C(OCCc2ccccc2)=CC(=O)C[C@H]1C	17000		inhibition at 50 µM (Trichophyton rubrum [2]): < 50%
		COC1=CC(=O)C[C@@H](C)[C@]12Oc1c(Cl)c(OC)c(N)c(OC)c1C2=O		inactive	inhibition [4]: inactive; inhibition (MDA-MB-231 [5]): inactive

IC50 [3] [nM]	IC50 (Trichophyton rubrum [6]) [nM]	SMILES	IC50 (MDA-MB-231 [1]) [nM]	inhibition (Trichophyton rubrum [2])	other results
62	1300	CCOc1cc(OC)c2c(c1Cl)O[C@]1(C2=O)C(OC)=CC(=O)C[C@H]1C	36000		
		COC1=C(I)C(=O)C[C@@H](C)[C@]12Oc1c(Cl)c(OC)cc(OC)c1C2=O	22000	inactive	inhibition at 50 µM [4]: < 50%
230	1600	CCCOC1=C(I)C(=O)C[C@@H](C)[C@]12Oc1c(Cl)c(OC)cc(OC)c1C2=O	8000		
		COc1cc(OC)c2c(c1Cl)O[C@]1(C2=O)C(OCc2cccc3ccccc23)=C/C(=N\O)C[C@H]1C	8300	inactive	inhibition [4]: inactive; degraded at 48 h [7]: < 5%
1300		COc1cc(OC)c2c(c1Cl)O[C@]1(C2=O)C(OCc2ccccn2)=CC(=O)C[C@H]1C	32000		inhibition at 50 µM (Trichophyton rubrum [2]): < 50%
		COc1cc(OC)c2c(c1Cl)O[C@]1(C(=O)CC(=O)C[C@@H]1C)C2=O (relative stereo)		inactive	inhibition at 50 µM [4]: < 50%; inhibition (MDA-MB-231 [5]): inactive
170		CCCCCOc1cc(OC)c(Cl)c2c1C(=O)[C@@]1(O2)C(OC)=CC(=O)C[C@H]1C			inhibition at 50 µM (Trichophyton rubrum [2]): < 50%; inhibition at 50 µM (MDA-MB-231 [5]): < 50%
60	1500	COc1cc(OC)c2c(c1Cl)O[C@]1(C2=O)C(OCC2CC2)=CC(=O)C[C@H]1C	9400		
58	1300	COc1cc(OC)c2c(c1Cl)O[C@]1(C2=O)C(SCc2ccccc2)=CC(=O)C[C@H]1C	4700		
		COc1cccc(COC2=CC(=O)[C@@]3(Oc4c(Cl)c(OC)cc(OC)c4C3=O)[C@H](C)C2)c1	25000	inactive	inhibition at 50 µM [4]: < 50%
3000		COc1cc(OC)c2c(c1Cl)O[C@@]1(C2=O)[C@H](C)C[C@H](O)C[C@@H]1OC			inhibition at 50 µM (Trichophyton rubrum [2]): < 50%; inhibition (MDA-MB-231 [5]): inactive
		COc1cc(OC)c2c(c1Cl)O[C@@]1(C(=O)C=C(OC3CCCC3)C[C@H]1C)C2=O	27000	inactive	inhibition (SCC114): inactive; inhibition at 50 µM [4]: < 50%
		COC1=CC(=O)[C@@]2(Oc3c(Cl)c(OC)cc(OC)c3C2=O)[C@H](C)C1		inactive	inhibition (SCC114): inactive; inhibition [4]: inactive; inhibition (MDA-MB-231 [5]): inactive
		COC1=CC(=O)C[C@@H](C)[C@]12Oc1c(Cl)c(OC)cc(OCc3cccc4ccccc34)c1C2=O	17000	inactive	inhibition [4]: inactive
240	1000	COc1cc(OC)c2c(c1Cl)O[C@]1(C2=O)C(OCc2ccc(C)cc2)=CC(=O)C[C@H]1C	1800		
		COc1cc(OC)c2c(c1Cl)O[C@]1(C2=O)C(Cl)=CC(=O)C[C@H]1C	3200		inhibition at 50 µM (Trichophyton rubrum [2]): < 50%; inhibition at 50 µM [4]: < 50%
		COC1=CC(=O)C[C@@H](C)[C@]12Oc1c(Cl)c(O)cc(OC)c1C2=O		inactive	inhibition [4]: inactive; inhibition at 50 µM (MDA-MB-231 [5]): < 50%
290	2000	CCOc1cc(OC)c(Cl)c2c1C(=O)[C@@]1(O2)C(OC)=CC(=O)C[C@H]1C			inhibition (MDA-MB-231 [5]): inactive
		COC1=CC(=O)C[C@@H](C)[C@]12Oc1c(Cl)c(OC)cc(O)c1C2=O		inactive	inhibition at 50 µM [4]: < 50%; inhibition (MDA-MB-231 [5]): inactive
		COc1cc(OC)c2c(c1Cl)O[C@]1(C2=O)C(=O)C(C)(C)C(=O)C[C@H]1C		inactive	inhibition [4]: inactive; inhibition (MDA-MB-231 [5]): inactive
		COc1cc(OC)c2c(c1Cl)O[C@]1(C2=O)C(OCc2ccc(-c3ccccc3)cc2)=CC(=O)C[C@H]1C	5800	inactive	inhibition [4]: inactive
110	3100	COc1cc(OC)c2c(c1Cl)O[C@]1(C2=O)C(OC(C)C)=CC(=O)C[C@H]1C	11000		
		COc1cc(O)c(Cl)c2c1C(=O)[C@@]1(O2)C(=O)C=C(O)C[C@H]1C		inactive	inhibition [4]: inactive; inhibition (MDA-MB-231 [5]): inactive
250		COC1=CC(=O)C[C@@H](C)[C@]12Oc1c(Cl)c(OC)cc(OCc3ccccc3)c1C2=O	20000	inactive	inhibition (SCC114): inactive
